Test results reported in ChEMBL document CHEMBL4428038, “Overcoming chloroquine resistance in malaria: Design, synthesis and structure-activity relationships of novel chemoreversal agents” (Eur J Med Chem, 2016).
≈ marks a conversion by molar mass, not a printed value. Calls of active or inactive are those of the source. No cut-off for these calls is given here.

Legend:
[1] = test system: T1, Chloroquine resistance transporter (Plasmodium falciparum), Q9N623 [K76T]; test: Inhibition of CRT K76T mutant in chloroquine-resistant Plasmodium falciparum Dd2 isolate MRA-156 assessed as reversal of chloroquine resistance by measuring reduction in chloroquine IC50 at 500 nM relative to chloroquine alone
T1 sequence (whole entry): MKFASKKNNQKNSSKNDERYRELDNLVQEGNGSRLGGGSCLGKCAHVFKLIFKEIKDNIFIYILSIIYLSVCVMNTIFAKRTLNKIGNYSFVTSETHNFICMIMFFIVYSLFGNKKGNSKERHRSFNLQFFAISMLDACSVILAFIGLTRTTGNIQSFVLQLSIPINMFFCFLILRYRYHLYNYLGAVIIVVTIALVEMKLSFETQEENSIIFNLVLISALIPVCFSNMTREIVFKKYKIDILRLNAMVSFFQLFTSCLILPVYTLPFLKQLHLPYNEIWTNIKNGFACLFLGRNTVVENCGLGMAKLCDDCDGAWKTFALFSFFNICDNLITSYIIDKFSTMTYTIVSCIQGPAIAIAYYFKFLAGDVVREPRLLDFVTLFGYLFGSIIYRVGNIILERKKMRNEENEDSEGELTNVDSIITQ

Plasmodium falciparum [2] = test: Intrinsic antimalarial activity against chloroquine/artemisinin-resistant Plasmodium falciparum ARS272 harboring CRT K76T mutant assessed as reduction in parasite viability at 500 nM; assay type: functional, organism-based
Plasmodium falciparum [3] = test: Intrinsic antimalarial activity against chloroquine-resistant Plasmodium falciparum K1 isolate MRA-159 harboring CRT CVIET haplotype mutant assessed as reduction in parasite viability at 500 nM; assay type: functional, organism-based
Plasmodium falciparum K1 [4] = test: Inhibition of CRT CVIET haplotype mutant in Plasmodium falciparum K1 isolate MRA-159 infected in erythrocytes assessed as chloroquine-coumarin probe accumulation at 10 uM after 10 hrs by Hoechst 33342 staining based flow cytometry (reference value: 35.57 +/- 3.84%); assay type: cell-based; set-up: scale not given: the % may be the effect or the level left
Outline: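 Infected erythrocyte cultures at 2.5% hematocrit and 7–12% parasitemia, synchronized to late-ring/early-trophozoite stage, were incubated with chloroquine-coumarin probe plus test agent for 10 h at 37 C. Cells were then washed, resuspended in PBS and read by flow cytometry (405 nm excitation, 450/50 filter). Hoechst-stained duplicate wells set parasitemia. Uptake = % infected erythrocytes fluorescent. Controls: PBS (negative), desipramine and parent compound (positive). ≥3 independent experiments; mean ± SEM.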

Plasmodium falciparum [5] = test: Potentiation of chloroquine-induced antimalarial activity against chloroquine-sensitive Plasmodium falciparum HB3 isolate MRA-155 assessed as reduction in chloroquine IC50 at 500 nM relative to chloroquine alone; assay type: functional
[6] = Aqueous kinetic solubility of compound in pH 7.4 solution incubated for 24 hrs; assay type: physicochemical; details: for solubility kinetic at 24 h: aqueous solution pH 7.4, pH 7.4, read-out: Kinetic_solubility
[7] = test system: T1, Chloroquine resistance transporter (Plasmodium falciparum), Q9N623 [K76T]; test: Inhibition of CRT K76T mutant in chloroquine-resistant Plasmodium falciparum NHP4559 assessed as reversal of chloroquine resistance by measuring reduction in chloroquine IC50 at 500 nM relative to chloroquine alone
[8] = Resistance index, ratio of chloroquine IC50 for intermediate chloroquine-resistant Plasmodium falciparum 7G8 isolate MRA-154 CRT SVMNT haplotype mutant to chloroquine IC50 for chloroquine-sensitive Plasmodium falciparum 3D7 isolate MRA-102 at 500 nM
Outline: (§1)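 Chloroquine IC50 was measured with the chemoreversal agent fixed at 500 nM in K1 or 7G8 and in sensitive 3D7 (means, n = 3). The resistance ratio is the chloroquine IC50 in K1 or 7G8 divided by the chloroquine IC50 in 3D7.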

[9] = test system: Plasmodium falciparum 7G8; test: Inhibition of CRT SVMNT haplotype mutant in intermediate chloroquine-resistant Plasmodium falciparum 7G8 isolate MRA-154 t assessed as reversal of chloroquine resistance by measuring reduction in chloroquine IC50 at 500 nM relative to chloroquine alone
Plasmodium falciparum [10] = test: Intrinsic antimalarial activity against chloroquine-resistant Plasmodium falciparum Dd2 isolate MRA-156 harboring CRT K76T mutant assessed as reduction in parasite viability at 500 nM; assay type: functional, organism-based
Plasmodium falciparum [11] = test: Intrinsic antimalarial activity against chloroquine/artemisinin-resistant Plasmodium falciparum NHP4773 harboring CRT K76T mutant assessed as reduction in parasite viability at 500 nM; assay type: functional, organism-based
Plasmodium falciparum [12] = test: Intrinsic antimalarial activity against chloroquine-resistant Plasmodium falciparum NHP4559 harboring CRT K76T mutant assessed as reduction in parasite viability at 500 nM; assay type: functional, organism-based
[13] = Resistance index, ratio of chloroquine IC50 for chloroquine-resistant Plasmodium falciparum K1 isolate MRA-159 CRT CVIET haplotype mutant to chloroquine IC50 for chloroquine-sensitive Plasmodium falciparum 3D7 isolate MRA-102 at 500 nM; outline: as §1
[14] = test system: T1, Chloroquine resistance transporter (Plasmodium falciparum), Q9N623 [K76T]; test: Inhibition of CRT K76T mutant in chloroquine/artemisinin-resistant Plasmodium falciparum ARS272 assessed as reversal of chloroquine resistance by measuring reduction in chloroquine IC50 at 500 nM relative to chloroquine alone
[15] = Permeability of compound incubated for 16 hrs at pH 7.4 by PAMPA; assay type: ADME; details: read-out: Peff
Plasmodium falciparum [16] = test: Intrinsic antimalarial activity against chloroquine-sensitive Plasmodium falciparum 3D7 isolate MRA-102 assessed as reduction in parasite viability at 500 nM; assay type: functional, organism-based
Plasmodium falciparum [17] = test: Intrinsic antimalarial activity against chloroquine/artemisinin-resistant Plasmodium falciparum ARS233 harboring CRT K76T mutant assessed as reduction in parasite viability at 500 nM; assay type: functional, organism-based
[18] = Permeability of compound incubated for 6 hrs at pH 7.4 by PAMPA; assay type: ADME; details: read-out: Peff
Plasmodium falciparum [19] = test: Intrinsic antimalarial activity against intermediate chloroquine-resistant Plasmodium falciparum 7G8 isolate MRA-154 harboring CRT SVMNT haplotype mutant assessed as reduction in parasite viability at 500 nM; assay type: functional, organism-based
[20] = Inhibition of CRT CVIET haplotype mutant in Plasmodium falciparum K1 isolate MRA-159 infected in erythrocytes assessed as reversal of chloroquine resistance by measuring reduction in chloroquine IC50 by Hoechst 33342 staining based flow cytometry; assay type: cell-based
Outline: (§2)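 Chloroquine IC50 was determined in the presence of a fixed 500 nM chemoreversal agent, against chloroquine alone. The RMI is the ratio of chloroquine IC50 with agent to chloroquine IC50 alone. Mean of n = 3; two-tailed t test versus chloroquine without agent.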

[21] = test system: T1, Chloroquine resistance transporter (Plasmodium falciparum), Q9N623 [K76T]; test: Inhibition of CRT K76T mutant in chloroquine/artemisinin-resistant Plasmodium falciparum NHP4773 assessed as reversal of chloroquine resistance by measuring reduction in chloroquine IC50 at 500 nM relative to chloroquine alone
Plasmodium falciparum [22] = test: Intrinsic antimalarial activity against chloroquine-sensitive Plasmodium falciparum HB3 isolate MRA-155 assessed as reduction in parasite viability at 500 nM; assay type: functional, organism-based
[23] = test system: T1, Chloroquine resistance transporter (Plasmodium falciparum), Q9N623 [K76T]; test: Inhibition of CRT K76T mutant in chloroquine/artemisinin-resistant Plasmodium falciparum ARS233 assessed as reversal of chloroquine resistance by measuring reduction in chloroquine IC50 at 500 nM relative to chloroquine alone
Plasmodium falciparum K1 [24] = test: Inhibition of CRT CVIET haplotype mutant in chloroquine-resistant Plasmodium falciparum K1 isolate MRA-159 assessed as reversal of chloroquine resistance by measuring reduction in chloroquine IC50 at 500 nM relative to chloroquine alone
Plasmodium falciparum [25] = test: Potentiation of chloroquine-induced antimalarial activity against chloroquine-sensitive Plasmodium falciparum 3D7 isolate MRA-102 assessed as reduction in chloroquine IC50 at 500 nM relative to chloroquine alone; assay type: functional
[26] = Solubility of compound in DMSO at 10 uM; assay type: physicochemical
Outline: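 Solubility judged under the probe-3 uptake assay conditions. DMSO stocks were stored in aliquots and diluted to working concentration with PBS, protected from light. The compound was added to K1 parasite cultures (2.5% hematocrit, late-ring/early-trophozoite stage) with 6 of fluorescent CQ probe and incubated for 10 h at 37 °C.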

[27] = Therapeutic index, ratio of IC50 for TAMH to EC50 for chloroquine-resistant Plasmodium falciparum K1 isolate MRA-159 CRT CVIET haplotype mutant; assay type: toxicity; details: mouse, TAMH cells; read-out: Ratio IC50/EC50
Outline: (§3)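 Host-cell IC50 was measured by ATP-luminescence viability assay in TAMH hepatocytes (mean of n = 4 independent determinations) or AC10 cardiomyocytes. Each IC50 was divided by the K1 EC50, the concentration of chemoreversal agent that halves the chloroquine concentration needed for 50% parasite inhibition.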

[28] = Inhibition of CRT CVIET haplotype mutant in chloroquine-resistant Plasmodium falciparum K1 isolate MRA-159 assessed as reversal of chloroquine resistance by measuring reduction in chloroquine IC50 relative to chloroquine alone; outline: as §2
TAMH = test: Cytotoxicity against TAMH assessed as reduction in cell viability by CellTiter-Glo assay; assay type: cell-based; details: Mus musculus
Outline: (§4)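 For TAMH (hepatocyte line) and AC10 (cardiomyocyte line), viability was read by ATP luminescence (CellTiter-Glo), and the value reported is IC50.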

[29] = Therapeutic index, ratio of IC50 for human AC10 cells to EC50 for chloroquine-resistant Plasmodium falciparum K1 isolate MRA-159 CRT CVIET haplotype mutant; assay type: toxicity; details: read-out: Ratio IC50/EC50; outline: as §3
[30] = Cytotoxicity against human AC10 cells assessed as reduction in cell viability by CellTiter-Glo assay; assay type: cell-based; outline: as §4

SMILES | Ratio IC50 [1] | Activity (Plasmodium falciparum [2]) | Activity (Plasmodium falciparum [3]) | Activity (Plasmodium falciparum K1 [4]) [%] | Ratio IC50 (Plasmodium falciparum [5]) | Ratio IC50 [7] | Ratio IC50 [8] | Ratio IC50 [9] | Activity (Plasmodium falciparum [10]) | Activity (Plasmodium falciparum [11]) | Activity (Plasmodium falciparum [12]) | Ratio IC50 [13] | Ratio IC50 [14] | Papp at 16 h [15] [×10⁻⁶ cm/s] | Activity (Plasmodium falciparum [16]) | Activity (Plasmodium falciparum [17]) | Papp at 6 h [18] [×10⁻⁶ cm/s] | Activity (Plasmodium falciparum [19]) | Ratio IC50 [21] | Activity (Plasmodium falciparum [22]) | further results
CN(C)C(=O)C(CCN1CCC(O)(c2ccc(Cl)cc2)CC1)(c1ccccc1)c1ccccc1 [LOPERAMIDE] | 0.82 | inactive | inactive | 87.6 | 1.04 | 0.79 | 3.4 | 0.59 | inactive | inactive | inactive | 14 | 0.75 | 12.5 | inactive | inactive | 16 | inactive | 0.64 | inactive | Kinetic_solubility ([6]; buffer, pH 7.4, 24 h): 410 µg/mL; EC50 [20]: 0.685 µM; Ratio IC50 [23]: 0.64; Ratio IC50 (Plasmodium falciparum K1 [24]): 0.74; Ratio IC50 (Plasmodium falciparum [25]): 1.08
CN1CCN(C2Cc3ccccc3Sc3ccccc32)CC1 (stereo not drawn) |  |  |  |  |  |  |  |  |  |  |  |  |  |  |  |  |  |  |  |  | solubility [26]: Insoluble
NC(=O)C(CCN1CCC(O)(c2ccc(Cl)cc2)CC1)(c1ccccc1)c1ccccc1 | 1.16 | inactive | inactive | 73.5 | 1.06 | 1.01 | 6.2 | 1.25 | inactive | inactive | inactive | 14.8 | 0.94 | 1.78 | inactive | inactive | 0.65 | inactive | 0.96 | inactive | selectivity ratio [27]: 210; solubility kinetic at 24 h [6]: > 450 µg/mL; EC50 [28]: 0.482 µM; IC50 (TAMH): 101 µM; selectivity ratio [29]: 94; Ratio IC50 [23]: 0.91; IC50 [30]: 45.2 µM; Ratio IC50 (Plasmodium falciparum K1 [24]): 0.89; Ratio IC50 (Plasmodium falciparum [25]): 1.23
CC(C)(C)OC(=O)N1CCN(C2Cc3ccccc3Sc3ccccc32)CC1 (stereo not drawn) |  |  |  |  |  |  |  |  |  |  |  |  |  |  |  |  |  |  |  |  | solubility [26]: Insoluble
Ic1ccccc1CN[C@@H]1C2CCN(CC2)[C@@H]1C(c1ccccc1)c1ccccc1 | 0.37 | inactive | inactive | 80.5 | 1.09 | 0.28 | 3.4 | 0.59 | inactive | inactive | inactive | 5 | 0.26 | 8.24 | inactive | inactive | 10.4 | inactive | 0.27 | inactive | selectivity ratio [27]: 175; solubility kinetic at 24 h [6]: 31 µg/mL (≈ 61 µM); IC50 (TAMH): 17.2 µM; EC50 [20]: 0.098 µM; Ratio IC50 [23]: 0.2; Ratio IC50 (Plasmodium falciparum K1 [24]): 0.26; Ratio IC50 (Plasmodium falciparum [25]): 1.07
